S100A4 inh HTS = inhibitors of S100A4-myosin IIA peptide binding, primary screen, biochemical, fluorescence polarization, TAMRA-MyoIIA peptide. Protein S100-A4 (Homo sapiens), P26447. inhibition, % at 10.7 µM. actives 0.14% (n = 360,000). AID 652163, 2013;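 active = mean inhibition of at least 70% across replicates, with every replicate also reaching that level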
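incubation = readout 5 min after mixing, signal stable up to 60 min | system = S100A4 monomer protein | buffer or medium = HEPES pH 7.2 with CaCl2, KCl, NaCl, DTT, Triton | benchmarks = neutral control DMSO, positive control TFP | also added = fluorescent myosin IIA peptide, 5 nM | compound dosing = one concentration per compound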
ARNT TACC3 PPI = disruptors of ARNT/TACC3 protein interaction, primary screen, biochemical, AlphaScreen, single concentration. Transforming acidic coiled-coil-containing protein 3 (Homo sapiens), Q9Y6A5. inhibition, % at 9.99 µM. actives 0.66% (n = 390,000). AlphaScreen His-ARNT PAS-B/GST-TACC3 binding, luminescence; TACC3 fragment carries E629A point mutation. AID 623870, 2012;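 active = mean inhibition of replicates at least 50% and at least half of replicates each reaching 50%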;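 note: 0% = complete ARNT plus TACC3 wells and 100% = ARNT alone without TACC3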
ERAP1 inh = human ERAP1 aminopeptidase inhibitors, primary screen, biochemical, single point, plate reader; Endoplasmic reticulum aminopeptidase 1 (Homo sapiens), Q9NZ08; recombinant ERAP1, Leu-AMC fluorescence, 60 min; inhibition, % at 10.7 µM; actives 0.15% (n = 340,000); AID 652197, 2013;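 active = mean replicate inhibition of at least 30%, or all replicates individually reaching that 30% level; inactive = mean below 30% and not every replicate reaching it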;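 note: 0% = neutral control wells and 100% = L-leucinethiol positive control wells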
Target sequence (Q9NZ08 whole entry, looked up): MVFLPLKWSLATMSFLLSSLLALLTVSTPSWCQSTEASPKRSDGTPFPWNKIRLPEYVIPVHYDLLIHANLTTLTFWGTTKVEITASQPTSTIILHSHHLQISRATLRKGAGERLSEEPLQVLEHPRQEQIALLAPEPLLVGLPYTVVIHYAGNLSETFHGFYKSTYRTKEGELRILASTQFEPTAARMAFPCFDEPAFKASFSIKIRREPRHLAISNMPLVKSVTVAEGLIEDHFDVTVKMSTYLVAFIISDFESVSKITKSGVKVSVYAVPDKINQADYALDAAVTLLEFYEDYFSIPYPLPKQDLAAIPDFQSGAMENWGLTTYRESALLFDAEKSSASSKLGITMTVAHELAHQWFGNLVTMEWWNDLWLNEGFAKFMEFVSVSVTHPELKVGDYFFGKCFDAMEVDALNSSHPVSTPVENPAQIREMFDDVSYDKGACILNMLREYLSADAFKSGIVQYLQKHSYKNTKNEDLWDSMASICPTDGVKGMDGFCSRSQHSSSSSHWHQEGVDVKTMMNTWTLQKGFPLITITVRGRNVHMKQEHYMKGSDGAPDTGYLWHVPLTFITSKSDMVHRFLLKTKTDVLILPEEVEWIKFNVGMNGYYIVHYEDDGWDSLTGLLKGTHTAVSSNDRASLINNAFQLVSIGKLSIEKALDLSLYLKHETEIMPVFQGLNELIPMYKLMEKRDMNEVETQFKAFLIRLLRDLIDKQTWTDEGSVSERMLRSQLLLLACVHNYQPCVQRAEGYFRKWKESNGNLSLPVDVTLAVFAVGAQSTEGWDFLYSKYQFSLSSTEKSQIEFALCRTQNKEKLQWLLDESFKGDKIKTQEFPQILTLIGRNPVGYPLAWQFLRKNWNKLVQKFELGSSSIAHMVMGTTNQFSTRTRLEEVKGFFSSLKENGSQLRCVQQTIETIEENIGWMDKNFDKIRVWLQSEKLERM
PGC1a acetyl inh = inhibitors of PGC1a acetylation signal, primary screen, cell-based, U2OS, AlphaScreen, inhibitor mode. AID 651687, 2012. inhibition, % at 15.6 µM. actives 0.17% (n = 350,000). AlphaScreen anti-acetyl-lysine; with virally co-expressed GCN5 acetyltransferase;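 active = every replicate shows inhibition of at least 40%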;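 note: 0% = neutral control wells and 100% = positive control wells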
Ecoli rRNA inh = reduced GFP signal of wild-type E. coli, primary screen, bacterial rRNA inhibitor project, GFP/RFP fluorescence, OD600, single point; GFP signal change (wild-type ribosome), % (concentration not given with the values); E. coli WT GFP vs humanized-ribosome RFP mutants, 24 h; active compounds read low; DMSO median 0, no signal -100; actives 1.6% (n = 350,000);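 active = significant combined selectivity score with lowered wild-type GFP, culture density cut under 30%, mutant RFP and density less affected; inactive = any of these conditions unmet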
Casp6 inh = human caspase-6 inhibitors, primary screen, biochemical, VEID-R110 fluorescence, single point, set 2; P55212; purified caspase-6, Z-VEID-R110 cleavage fluorescence; inhibition, % at 12.5 µM; actives 0.53% (n = 350,000); AID 686996, 2013;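 active = mean inhibition across replicates at least about 35%, with every replicate also reaching that limit, limit read from the data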;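 note: 0% = median of neutral control wells and 100% = no fluorescence left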
The depositor's hits bear a star; . = no result shown. A selection: hits, their analogues and other compounds. The true share with any hit is near 2.4%.

SMILES	S100A4 inh HTS	ARNT TACC3 PPI	ERAP1 inh	PGC1a acetyl inh	Ecoli rRNA inh	Casp6 inh
COc1cc(/C=N\NC(=O)CC#N)ccc1OC/C=C/c1ccccc1	4.4	68.7*	3.8	.	6.2	-0.6
Cc1ccc(NC2=C/C(=N/S(=O)(=O)c3cccs3)c3ccccc3C2=O)cc1C	0.7	-2.8	4.6	6.0	13.1	0.0
OC1(c2ccccc2F)CCN(Cc2nnnn2Cc2ccc(F)cc2)CC1	4.2	13.6	1.7	9.8	-20.9*	.
COc1ccccc1CNC(=O)C[C@H]1C[C@H]2c3cc(NC(=O)Nc4ccccc4F)ccc3O[C@H]2[C@H](CO)O1	-0.5	-5.7	2.5	-0.8	1.5	-1.6
C[C@@H]1CN([C@@H](C)CO)C(=O)c2cc(NC(=O)Cc3ccccc3)ccc2O[C@@H]1CN(C)Cc1ccncc1	1.6	17.3	-1.0	-0.4	0.3	-1.6
C[C@H](CO)N1C[C@H](C)[C@H](CN(C)S(=O)(=O)c2cccs2)Oc2ccc(N(C)C)cc2CC1=O	8.3	7.0	0.7	5.4	-0.6	-0.9
CN(C(=O)c1ccc(Cl)cc1)c1ccc(OCC(=O)Nc2cc(C(=O)O)ccc2Cl)cc1	-3.1	.	-8.4	.	-7.5	36.4*
C[C@@H]1CCCCO[C@H](CN(C)S(=O)(=O)c2ccc(Cl)cc2)[C@@H](C)CN([C@H](C)CO)C(=O)c2cc(NC(=O)CCCCCC(=O)Nc3ccccc3N)ccc2O1	-11.2	.	2.0	-8.0	-1.8	-1.8
COc1ccccc1S(=O)(=O)N1CC[C@@H]2[C@H](CO)Nc3ccc(-c4ccccc4)cc3[C@@H]21	-23.3	4.6	0.7	-7.4	-7.4	0.5
Cn1cccc1/C=C1\SC(=S)N(NC(=O)c2ccccc2O)C1=O	15.7	12.3	.	0.5	-28.1*	9.2
O=C(Nc1ccc(S(=O)(=O)Nc2nccs2)cc1)c1cnc(Cl)c(Cl)c1	5.5	-4.1	1.4	.	-29.3*	-7.9
Cc1noc(C)c1NC(=O)Nc1ccc2c(c1)C(=O)N([C@@H](C)CO)C[C@@H](C)[C@@H](CN(C)S(=O)(=O)c1ccc(F)cc1)OCCCC[C@@H](C)O2	-5.0	-2.3	-3.1	-11.3	-3.8	-0.7
O=C(CCN1CCOCC1)N/N=C/c1cc(Br)cc(Br)c1O	-5.7	69.7*	2.4	4.3	-25.6	-10.2
CCC(=O)c1ccc(OCCn2cnc3ccccc32)cc1	-1.0	1.8	-3.3	3.6	-33.8*	0.8
CCN(CC)c1ccc(C(NC(=O)C(C)C)c2ccc3cccnc3c2O)cc1 (stereo unspecified)	-2.3	.	-0.5	19.7	-1.8	.
O=C(N[C@H]1CC[C@@H](CC(=O)N2CCOCC2)O[C@H]1CO)c1cccc(F)c1	-3.1	23.8	0.0	0.1	0.7	-0.7
Cc1ccc(C(=O)c2ccccc2C(=O)OCC(=O)N2CCCC2)cc1	-12.9	-16.9	-3.1	3.8	4.3	-3.2
C[C@H](CO)N1C[C@H](C)[C@@H](CN(C)S(=O)(=O)c2ccc(F)cc2)OCCCC[C@H](C)Oc2ccc(NC(=O)C3CCCCC3)cc2C1=O	-5.0	5.0	1.5	-5.9	-0.6	-0.3
CC(C)CC(NC(=O)c1ccc(C#CC(C)(C)O)s1)C(=O)O (stereo unspecified)	1.0	-0.1	2.1	2.3	4.1	0.2
CCCNC(=O)Nc1ccc2c(c1)C(=O)N(C)C[C@@H](OC)[C@@H](C)CN(CC1CCCC1)[C@@H](C)CO2	.	.	.	3.2	0.8	.
N#Cc1cccc(C#N)c1Oc1ccc(S(=O)(=O)Nc2ccc(Cl)cc2)cc1	-2.7	-7.6	1.6	.	-38.2*	5.7
C/C(=N\NC(=O)C1COc2ccccc2O1)c1ccccn1 (stereo unspecified)	.	64.1*	.	12.3	.	.
O=C1c2ccccc2-c2nc3ccccc3nc21	.	2.1	.	1.2	.	.
COc1cccc(/C=N\NC(=O)Cn2nnc3ccccc32)c1O	5.2	.	-4.4	-1.2	-20.4*	-13.3
CCC1CCc2sc(C(=O)NNC(=O)c3ccncc3)cc2C1 (stereo unspecified)	-1.8	-1.8	0.9	.	-17.9	58.6*
SMILES	S100A4 inh HTS	ARNT TACC3 PPI	ERAP1 inh	PGC1a acetyl inh	Ecoli rRNA inh	Casp6 inh
Oc1ccc(/C=N/Nc2nccnc2Cl)c(O)c1	.	-3.4	.	27.6	.	.
CCSc1nnc(NC(=O)CSc2sc3c(O)cc(=O)[nH]c3c2C#N)s1	-0.8	-2.4	1.8	0.1	2.1	44.1*
COC(=O)C1(N2C(=O)O[C@@H](Cc3ccccc3)[C@H]2/C=C/C2CC2)CCCC1	7.1	.	-1.8	-17.8	.	-1.5
CCCN(CC(=O)Nc1ccc(F)c(F)c1F)Cc1cc(=O)n2ccsc2n1	-12.3	1.3	-1.3	4.9	4.8	-2.2
Cc1c2c(n3c(nc4ccccc43)c1C#N)N(CCN(C)C)CC2	-5.1	-4.4	31.2*	.	11.3	5.0
COC(=O)c1cc(C)sc1NC(=O)C1CC(=O)NN1Cc1ccccc1 (stereo unspecified)	-1.1	4.0	-1.3	.	-31.9*	2.5
COCC#Cc1ccc([C@@H]2[C@H](CO)N3C(=O)CN(C(=O)Nc4ccc(F)cc4)C[C@@H]23)cc1	5.2	.	0.9	-0.5	-0.8	1.3
CC(C)OC(=O)NCCOC(=O)Nc1ccc(Cl)cc1	0.3	-1.4	-0.7	.	-21.2*	0.1
Cc1ccccc1OCCNC(=O)CNC(=O)c1ccccc1O	-7.0	-0.6	1.2	-19.3	-26.7*	-0.9
COc1cccc(-c2ccc3c(c2)O[C@@H](CN(C)C)[C@H](C)CN([C@@H](C)CO)S3(=O)=O)c1	-7.0	-5.3	-3.0	-16.1	1.7	0.6
COc1ccc(CN(C)C[C@H]2OCCCC[C@H](C)Oc3ccc(NS(=O)(=O)c4ccccc4)cc3C(=O)N([C@@H](C)CO)C[C@H]2C)cc1	1.5	-3.3	-3.3	-4.7	-1.1	-4.7
Cc1ccc(NC(=O)C[n+]2cc(-c3ccc(C)cc3)n3c2CCC3)cc1	-2.2	-3.8	3.4	8.1	.	-0.8
CNC[C@@H]1Oc2c(cccc2N(C)C)C(=O)N([C@H](C)CO)C[C@H]1C	14.1	.	0.5	-1.2	-1.6	-0.2
O=C(Nc1ccccc1)N1CC(=O)N2[C@H](C1)[C@H](c1ccc(C#Cc3cccnc3)cc1)[C@@H]2CO	5.2	.	0.9	27.1	-0.1	0.5
